Type in all cases: functional
For test [1], the species on record is Mus musculus. Description: Evaluated for antagonistic activity on nicotine-induced tonic-extensor convulsions (TE) in CF1 mice. Put shortly: (§1)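 Compounds dissolved or suspended in 0.25% aqueous methylcellulose and given ip to mice in groups of four or six per dose, at several dose levels spaced 0.3 log units apart. Scoring follows previously described procedures. ED50 values in mg/kg were calculated by the Spearman-Karber method.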

For test [2], the species on record is Mus musculus. The experiment in a line: Loss of righting reflex (LORR) was evaluated in CF1 mice. Put shortly: as §1
For test [3], the species on record is Mus musculus. The experiment in a line: Evaluated for the pentylene induced clonic convulsions (P) in CF1 mice. An outline of the steps:
as §1

The species entered for test [4] is Mus musculus. The experiment in a line: Evaluated for the antagonism of nicotine induced death (D) in CF1 mice. Put shortly: as §1
The species entered for test [5] is Mus musculus. Description: Loss of traction (TR) was evaluated in CF1 mice. Put shortly: as §1
For test [6], the species on record is Mus musculus. The experiment in a line: Loss of righting reflex (LORR) was evaluated in mice. An outline of the steps: as §1
Test [7] is filed under the species Mus musculus. The experiment in a line: Loss of traction (TR) was evaluated in mice. An outline of the steps:
as §1

What is called ED50 is the dose at which the effect has come halfway, by size or by number of responders. A high value points to a need for a large dose. On to `CC(=O)OC1N=C(c2ccccc2)c2cc(Cl)ccc2-n2c(C)nnc21` (centres undefined), for which the ED50 is 1 mg/kg in the test filed under Mus musculus [1]; above 200 mg/kg in the test filed under Mus musculus [2]; 8.9 mg/kg in the test listed under Mus musculus [3]; 1 mg/kg in the test listed under Mus musculus [4]; 18 mg/kg in the test listed under Mus musculus [5].
On to `Cc1nnc2n1-c1ccc(Cl)cc1C(c1ccccc1)=NC2C` (centres undefined), for which the ED50 was 0.056 mg/kg in the test listed under Mus musculus [1]; 0.1 mg/kg in the test listed under Mus musculus [3]; above 200 mg/kg in the test filed under Mus musculus [6]; 0.056 mg/kg in the test listed under Mus musculus [4]; 1.8 mg/kg in the test filed under Mus musculus [5].
Take `CCOC(=O)C1(C)N=C(c2ccccc2)c2cc(Cl)ccc2-n2c(C)nnc21` (centres undefined): the ED50 was 16 mg/kg in the test filed under Mus musculus [1]; above 200 mg/kg in the test listed under Mus musculus [2]; 40 mg/kg in the test filed under Mus musculus [3]; 18 mg/kg in the test listed under Mus musculus [4]; 112 mg/kg in the test listed under Mus musculus [5].
Taken in the same sequence, the figures for `CCOC(=O)CC1(C(=O)OCC)N=C(c2ccccc2)c2cc(Cl)ccc2-n2c(C)nnc21` (centres undefined) were above 200 mg/kg, above 200 mg/kg, above 50 mg/kg, above 200 mg/kg and above 200 mg/kg.
As for `Cc1nnc2n1-c1ccc(Cl)cc1C(c1ccccc1)NC2=O` (centres undefined), the median effective dose (ED50) is above 100 mg/kg in the test filed under Mus musculus [1], above 100 mg/kg in the test filed under Mus musculus [2], above 25 mg/kg in the test listed under Mus musculus [3] and above 100 mg/kg in the test listed under Mus musculus [5].
With `Cc1nnc2n1-c1ccc(Cl)cc1C(c1ccccc1)=[N+]([O-])C2`, the ED50 in the test filed under Mus musculus [1] was 0.2 mg/kg; in the test filed under Mus musculus [2], above 200 mg/kg; in the test filed under Mus musculus [3] it was 1.8 mg/kg; in the test filed under Mus musculus [4] it was 0.2 mg/kg; in the test filed under Mus musculus [5], 10 mg/kg.
Take `Cc1nnc2n1-c1ccc(Cl)cc1C(c1ccccc1)=NC2N` (centres undefined): the ED50 in the test filed under Mus musculus [1] is 0.36 mg/kg; in the test filed under Mus musculus [3] it was 3.5 mg/kg; in the test filed under Mus musculus [6] it was above 100 mg/kg; in the test listed under Mus musculus [4], 0.63 mg/kg; in the test listed under Mus musculus [5] it was 18 mg/kg.
As to `CCOC(=O)C1N=C(c2ccccc2)c2cc(Cl)ccc2-n2c(C)nnc21` (centres undefined), the ED50 was 50 mg/kg in the test filed under Mus musculus [1]; above 100 mg/kg in the test filed under Mus musculus [3]; above 100 mg/kg in the test filed under Mus musculus [6]; 45 mg/kg in the test filed under Mus musculus [4]; above 100 mg/kg in the test listed under Mus musculus [5].
Take `Cc1nnc2n1-c1ccc(Cl)cc1C1(c3ccccc3)ON1C2` (centres undefined): the ED50 in the test filed under Mus musculus [1] was 0.12 mg/kg; in the test filed under Mus musculus [2] it was above 25 mg/kg; in the test filed under Mus musculus [3], 0.2 mg/kg; in the test filed under Mus musculus [4], 0.12 mg/kg; in the test filed under Mus musculus [5] it was 2.5 mg/kg.
As to `Cc1nnc2n1-c1ccc(Cl)cc1C(c1ccccc1)=NC2CC(=O)O` (centres undefined), the ED50 in the test filed under Mus musculus [1] was 0.9 mg/kg; in the test filed under Mus musculus [3], 5 mg/kg; in the test filed under Mus musculus [6], above 200 mg/kg; in the test filed under Mus musculus [4], 0.9 mg/kg; in the test listed under Mus musculus [5] it was 13 mg/kg.
Regarding `Cc1nnc2n1-c1ccc(Cl)cc1C(c1ccccc1)N=C2N` (centres undefined), the ED50 in the test listed under Mus musculus [1] is 40 mg/kg; in the test filed under Mus musculus [2], above 200 mg/kg; in the test listed under Mus musculus [3], above 100 mg/kg; in the test filed under Mus musculus [4], 40 mg/kg; in the test filed under Mus musculus [5] it was above 200 mg/kg.
For `CCOC(=O)C1(N)N=C(c2ccccc2)c2cc(Cl)ccc2-n2c(C)nnc21` (centres undefined), the ED50 was 3.1 mg/kg in the test filed under Mus musculus [1]; above 200 mg/kg in the test listed under Mus musculus [2]; 32 mg/kg in the test filed under Mus musculus [3]; 4.5 mg/kg in the test listed under Mus musculus [4]; 159 mg/kg in the test listed under Mus musculus [5].
Taken in the same sequence, the figures for `Cc1nnc2n1-c1ccc(Cl)cc1C(c1ccccc1)=NC2O` (centres undefined) [4-HYDROXY-ALPRAZOLAM] were 4 mg/kg, above 50 mg/kg, 8.9 mg/kg, 4 mg/kg and 23 mg/kg.
With `Cc1nnc2n1-c1ccc(Cl)cc1C(c1ccccc1)=NC2` [ALPRAZOLAM], the 50% effective dose (ED50) is 0.02 mg/kg in the test listed under Mus musculus [1]; 0.6 mg/kg in the test listed under Mus musculus [7]; above 100 mg/kg in the test filed under Mus musculus [2]; 0.2 mg/kg in the test listed under Mus musculus [3]; 0.02 mg/kg in the test listed under Mus musculus [4].

These data come from ChEMBL document CHEMBL1121452, “8-Chloro-1-methyl-6-phenyl-4H-s-triazolo[4,3-a][1,4]benzodiazepines with substituents at C-4” (1980).
